Source: ChEMBL document CHEMBL4184225, “Discovery of selective 2,4-diaminoquinazoline toll-like receptor 7 (TLR 7) agonists” (Bioorg Med Chem Lett, 2018)

Experiments:
[1] = molecular target: T1, Toll-like receptor 8 (Homo sapiens, UniProt Q9NR97); test: Agonist activity at human TLR8 expressed in HEK293 cells assessed as induction of receptor activation incubated for 6 hrs by NF-kappaB-luciferase reporter gene assay; format: cell-based; details: hek293, 6 h
T1 sequence (Q9NR97 whole entry): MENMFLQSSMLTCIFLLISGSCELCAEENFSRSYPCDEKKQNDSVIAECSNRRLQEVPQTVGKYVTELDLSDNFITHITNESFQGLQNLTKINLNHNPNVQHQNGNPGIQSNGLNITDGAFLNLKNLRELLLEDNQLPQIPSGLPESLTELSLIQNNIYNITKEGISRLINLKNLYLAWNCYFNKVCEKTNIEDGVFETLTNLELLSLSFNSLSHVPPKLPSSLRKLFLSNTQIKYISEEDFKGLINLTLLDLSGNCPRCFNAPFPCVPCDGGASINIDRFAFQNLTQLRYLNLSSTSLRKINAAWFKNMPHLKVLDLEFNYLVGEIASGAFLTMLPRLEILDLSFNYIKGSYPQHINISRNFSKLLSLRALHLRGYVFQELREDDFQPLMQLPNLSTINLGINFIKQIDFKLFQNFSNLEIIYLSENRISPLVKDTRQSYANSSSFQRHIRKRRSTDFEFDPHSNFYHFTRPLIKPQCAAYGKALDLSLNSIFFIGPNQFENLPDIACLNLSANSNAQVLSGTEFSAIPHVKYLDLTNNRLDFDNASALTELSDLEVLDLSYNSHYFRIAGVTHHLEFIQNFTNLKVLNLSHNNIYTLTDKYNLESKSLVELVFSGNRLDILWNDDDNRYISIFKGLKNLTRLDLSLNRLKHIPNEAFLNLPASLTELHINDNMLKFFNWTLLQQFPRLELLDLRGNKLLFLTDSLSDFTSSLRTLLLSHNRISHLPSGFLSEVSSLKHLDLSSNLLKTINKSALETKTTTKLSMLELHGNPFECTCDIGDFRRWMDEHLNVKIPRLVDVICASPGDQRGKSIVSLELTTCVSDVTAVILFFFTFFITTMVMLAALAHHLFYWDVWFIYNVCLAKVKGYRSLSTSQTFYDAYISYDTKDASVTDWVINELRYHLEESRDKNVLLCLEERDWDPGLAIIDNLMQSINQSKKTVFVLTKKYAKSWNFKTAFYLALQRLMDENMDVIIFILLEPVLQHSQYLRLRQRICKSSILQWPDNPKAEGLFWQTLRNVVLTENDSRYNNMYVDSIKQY
Summary of the method: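 HEK293 cells transiently transfected overnight at 37°C with CMV-TLR8 plasmid (wild type or dLRR2 mutant) plus NFκB-luc reporter, then exposed to compound for 6 h at 37°C, 5% CO₂. Luciferase read-out. Quadruplicate dose-response. LEC is the concentration giving an effect at least two-fold above the assay SD, averaged over two or more independent experiments.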

[2] = molecular target: T2, Toll-like receptor 7 (Homo sapiens) (UniProt Q9NYK1); test: Agonist activity at TLR7 in human PBMC assessed as suppression of HCV replicon replication in human HuH7 luc/neo cells harboring RNA encoding bicistronic expression construct comprising wild type HCV type 1b NS3-NS5B regions exposed to conditioned media from compound treated PBMCs by luciferase reporter gene assay; format: cell-based
T2 sequence (whole entry): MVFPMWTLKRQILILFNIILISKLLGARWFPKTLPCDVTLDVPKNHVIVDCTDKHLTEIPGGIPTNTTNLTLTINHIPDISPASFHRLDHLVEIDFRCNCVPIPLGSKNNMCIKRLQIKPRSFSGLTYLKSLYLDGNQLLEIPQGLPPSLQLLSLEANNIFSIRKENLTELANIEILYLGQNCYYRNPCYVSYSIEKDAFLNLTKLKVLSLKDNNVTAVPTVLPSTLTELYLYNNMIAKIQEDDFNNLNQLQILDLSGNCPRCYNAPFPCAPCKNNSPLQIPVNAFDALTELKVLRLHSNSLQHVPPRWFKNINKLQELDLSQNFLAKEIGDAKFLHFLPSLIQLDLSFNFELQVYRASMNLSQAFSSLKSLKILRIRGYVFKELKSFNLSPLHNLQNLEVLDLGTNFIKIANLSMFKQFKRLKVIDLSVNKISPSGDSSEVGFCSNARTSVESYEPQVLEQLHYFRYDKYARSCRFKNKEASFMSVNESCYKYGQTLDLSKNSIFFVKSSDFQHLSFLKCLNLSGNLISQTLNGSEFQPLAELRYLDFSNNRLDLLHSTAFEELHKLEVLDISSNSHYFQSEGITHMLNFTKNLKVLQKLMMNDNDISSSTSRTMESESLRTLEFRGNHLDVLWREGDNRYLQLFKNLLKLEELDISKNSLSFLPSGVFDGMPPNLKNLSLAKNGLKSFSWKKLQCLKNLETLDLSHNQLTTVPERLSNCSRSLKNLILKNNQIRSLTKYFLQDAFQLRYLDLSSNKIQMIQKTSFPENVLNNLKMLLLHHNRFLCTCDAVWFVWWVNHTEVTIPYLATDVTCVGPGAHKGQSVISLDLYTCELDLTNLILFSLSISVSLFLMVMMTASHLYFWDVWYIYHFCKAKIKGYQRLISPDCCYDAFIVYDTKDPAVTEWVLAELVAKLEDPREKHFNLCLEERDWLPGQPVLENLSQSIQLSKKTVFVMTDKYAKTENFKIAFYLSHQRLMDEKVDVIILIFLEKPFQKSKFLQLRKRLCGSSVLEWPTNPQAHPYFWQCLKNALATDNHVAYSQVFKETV
Summary of the method: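 PBMCs from buffy coats of at least two donors (Ficoll), in RPMI with 10% human AB serum, 2 x 10^5 cells/well, incubated overnight with compound. Supernatant transferred onto Huh7-luc/neo replicon cells plated the day before (2.2 x 10^3/well). Luciferase read after 24 h. EC50 is the concentration applied to PBMCs giving 50% luciferase reduction. Recombinant IFN-α2a standard.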

[3] = molecular target: T2, Toll-like receptor 7 (Homo sapiens); test: Agonist activity at human TLR7 expressed in HEK293 cells assessed as induction of receptor activation incubated for 6 hrs by NF-kappaB-luciferase reporter gene assay; format: cell-based
Summary of the method: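 HEK293 cells transiently transfected overnight with CMV-TLR7 (wild type or dLRR2 mutant) plus NFκB-luc plasmids. Seeded at 1.67 x 10^5 cells/mL onto compound in 4% DMSO (stock), 6 h at 37°C, 5% CO2, luciferase readout. Quadruplicate dose-response. LEC is the concentration giving an effect at least two-fold above assay SD. Values averaged over independent experiments where repeated.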

[4] = Cytotoxic activity against HEK293 cells assessed as reduction in cell viability incubated for 6 hrs; format: cell-based; details: human
Summary of the method: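 HEK293 cells transfected with the CMV-TLR7 construct alone, treated with a compound dilution series for 6 h at 37°C, 5% CO₂. Viability read by ATP luminescence. Reported as CC50.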

[5] = Metabolic stability in human liver microsomes assessed as drug metabolism after 15 mins at 1 uM; format: ADME, microsome; details: read-out: Drug metabolism
Summary of the method: (§1)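 Compound at 1µM incubated with liver microsomes of the stated species. Percent of compound metabolized after 15 min.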

[6] = Metabolic stability in mouse liver microsomes assessed as drug metabolism after 15 mins at 1 uM; format: ADME, microsome; details: read-out: Drug metabolism; summary of the method: as §1

SMILES	MEC [1]	MEC [2]	MEC [3]	CC50 at 6 h [4]	metabolised at 0.25 h, 1 µM [5]	metabolised at 0.25 h, 1 µM [6]
CNc1nc(N)nc2ccccc12	6.87 µM	8.88 µM	18.7 µM	> 25 µM		
CCCC(C)Nc1nc(N)nc2ccccc12 (stereo not given)	0.17 µM	0.1 µM	0.71 µM	> 25 µM		
CCCCNc1nc(N)nc2cc(C(=O)N(C)C)ccc12	0.5 µM	0.06 µM	0.1 µM	> 18 µM		
CCCCNc1nc(N)nc2cc(C(N)=O)ccc12	2 µM	0.15 µM	0.4 µM	> 18 µM		
CCCCCNc1nc(N)nc2ccccc12	0.1 µM	0.04 µM	0.06 µM	> 25 µM		
CCCCNc1nc(N)nc2cccc(C(=O)N(C)C(C)C)c12	> 25 µM	1.92 µM	5.62 µM	> 25 µM		
CCCCNc1nc(N)nc2cccc(C(=O)N[C@@H](C)c3cccc(OC)c3)c12	> 25 µM	0.5 µM	0.37 µM	> 25 µM	97%	96%
CCCCNc1nc(N)nc2cccc(Cl)c12		0.17 µM	1 µM	> 25 µM	99%	88%
CCNc1nc(N)nc2ccccc12	0.77 µM	2.27 µM	3.07 µM	> 25 µM		
CCCNc1nc(N)nc2ccccc12	0.93 µM	0.67 µM	1.07 µM	> 25 µM		
CCCCNc1nc(N)nc2ccc(CO)cc12	0.2 µM	0.14 µM	0.9 µM	> 18 µM		
CCCCNc1nc(N)nc2cccc(CC3CCCC3)c12	> 25 µM	0.09 µM	0.12 µM	> 25 µM		
CCCCNc1nc(N)nc2cc(OC)ccc12	0.3 µM	0.15 µM	0.9 µM	> 18 µM		
CCCCNc1nc(N)nc2cccc(OC)c12	0.1 µM	0.1 µM	0.4 µM	> 25 µM	98%	100%
CCCCNc1nc(N)nc2cccc(C(=O)N[C@@H](C)c3ccccc3OC)c12	> 25 µM	0.14 µM	0.28 µM	> 25 µM	99%	99%
CCCCNc1nc(N)nc2cc(CN(C)C)ccc12	0.04 µM	0.04 µM	0.2 µM	> 18 µM		
CCCCNc1nc(N)nc2ccc(C(C)=O)cc12	1.9 µM	2.39 µM	6.1 µM	> 18 µM		

SMILES	MEC [1]	MEC [2]	MEC [3]	CC50 at 6 h [4]	metabolised at 0.25 h, 1 µM [5]	metabolised at 0.25 h, 1 µM [6]
CCCCNc1nc(N)nc2c(F)cccc12	0.3 µM	0.07 µM	0.2 µM	> 18 µM		
CCCCNc1nc(N)nc2ccc(C(C)O)cc12 (stereo not given)	5.8 µM	8.49 µM	12 µM	> 18 µM		
CCCCNc1nc(N)nc2cccc(OCCOC)c12	0.2 µM	0.12 µM	0.1 µM	> 25 µM	59%	98%
CCCCNc1nc(N)nc2cc(CO)ccc12	0.1 µM	0.05 µM	0.1 µM	> 18 µM		
CCCCNc1nc(N)ncc1OCC	1.1 µM	1.43 µM	4.7 µM	> 25 µM		
CCCCNc1nc(N)nc2cccc(CCc3ccccc3)c12	0.47 µM	0.27 µM	0.13 µM	> 25 µM	24%	97%
CCCCNc1nc(N)nc2ccc(F)cc12	0.1 µM	0.11 µM	0.3 µM	> 18 µM		
CCCCNc1nc(N)nc2cccc(C)c12	0.3 µM	0.32 µM	0.5 µM	> 25 µM	96%	100%
COCCCNc1nc(N)nc2ccccc12	0.01 µM	0.04 µM	0.46 µM	> 25 µM		
CCCCNc1nc(N)nc2ccc(C#N)cc12	7.1 µM	13.2 µM	> 25 µM	> 18 µM		
CCCCNc1nc(N)nc2cc(OC)c(OC)cc12	1.1 µM	2.05 µM	10 µM	> 18 µM		
CCCCNc1nc(N)nc2ccc(CCc3ccc(N(C)C)cc3)cc12	0.5 µM	0.15 µM	0.2 µM	> 18 µM		
CCCCNc1nc(N)nc2ccc(CCc3ccccn3)cc12	0.3 µM	0.04 µM	0.1 µM	> 18 µM		
CCCCNc1nc(N)nc2cc(F)c(F)cc12	0.1 µM	0.26 µM	1.8 µM	> 18 µM		
CCCCNc1nc(N)nc2ccc(OC)cc12	1.8 µM	2.44 µM	5.6 µM	> 18 µM		
CC(C)CCNc1nc(N)nc2ccccc12	2.11 µM	1.5 µM	> 25 µM	> 25 µM		
